# Results collected from several papers.
# Target: Proto-oncogene tyrosine-protein kinase ROS (ROS1, Homo sapiens, UniProt P08922)
SMILES,test,setting,remaining binding
O=C(NCC1CCOCC1)c1n[nH]cc1NC(=O)c1c(F)cccc1F,"binding, competition with immobilised ligand",1 µM,100%
C=CC(=O)N1CCC(C(=O)NCC(=O)N2CCN(c3nc(-c4cnc(N)nc4C(F)F)nc(N4CCOCC4)n3)CC2)CC1,"binding, competition with immobilised ligand",1 µM,87%
COc1ccc2c(O[C@@H]3C[C@H]4C(=O)N[C@]5(C(=O)O)CC5/C=C\CCCCC[C@H](NC(=O)OC5CCCC5)C(=O)N4C3)cc(-c3csc(NC(=O)C(C)C)n3)nc2c1C (stereo partly shown),"cell-free assay, competition with immobilised ligand",1 µM,100%
Nc1ncc2c(n1)-c1c([nH]c3ccc(C#CC4CC4)cc13)CCCC2,"binding, competition with immobilised ligand",1 µM,99%
COc1ccnn2ncc(-c3ccnc(N(C)C)n3)c12,binding,1 µM,100%
CO[C@@H](C)c1c(Nc2ccc([C@H](N(C)C(=O)C3CCS(=O)(=O)CC3)C(F)(F)F)cc2)cnc2cc(Cl)nn12,"cell-free assay, competition with immobilised ligand",1 µM,77%
CN(c1nccc(-c2cnn3ncccc23)n1)C1CC1,binding,1 µM,100%
CCN1CCN(Cc2ccc(C(=O)Nc3ccc(C)c(Oc4ccc5c(c4)CC(=O)N5)c3)cc2C(F)(F)F)CC1,"binding, competition with immobilised ligand",1 µM,100%
Cc1cnn2ncc(-c3ccnc(N(C)C)n3)c2c1,binding,1 µM,100%
CC1=C(C#N)[C@@H](c2ccc3[nH]nc(C)c3c2)C(C#N)=C(c2ccc(Cl)cc2)N1,"cell-free assay, competition with immobilised ligand",1 µM,100%
Cc1cnc(Nc2ccc(C(=O)N3CCC(N4CCCC4)CC3)cc2)nc1-c1cc2ccccc2s1,"binding, competition with immobilised ligand",1 µM,31%
O=C(Nc1cccnn1)N1CC(C/C=C/c2cncc(Oc3ccc(C(F)(F)F)cn3)n2)C1,"cell-free assay, competition with immobilised ligand",1 µM,100%
N[C@@H]1CCN(c2nccc(-c3cnn4ncccc34)n2)C1,binding,1 µM,72%
O=C(c1ccc(Nc2ncc(Cl)c(-c3cc4ccccc4s3)n2)cc1)N1CCC(N2CCCC2)CC1,"binding, competition with immobilised ligand",1 µM,31%
COc1cnc(Nc2cccc(S(N)(=O)=O)c2)nc1N1CCN(c2ccccc2)C(=O)C1,"binding, competition with immobilised ligand",1 µM,100%
O=C(c1ccc(Nc2nccc(-c3cc4ccccc4s3)n2)cc1)N1CCC(N2CCCC2)CC1,"binding, competition with immobilised ligand",1 µM,65%
CO[C@H]1CC[C@H](CNc2ccc(S(=O)(=O)NC(=O)c3ccc(N4CCN(CC5=C(c6ccc(Cl)cc6)CC(C)(C)CC5)CC4)cc3Oc3cnc4[nH]ccc4c3)cc2[N+](=O)[O-])CC1,"cell-free assay, competition with immobilised ligand",1 µM,72%
C[C@@H]1CCN(c2nccc(-c3cnn4ncccc34)n2)C1,binding,1 µM,99%
CC(C)(O)c1cncc(-c2nc3ccc(F)cc3n2C2CC2)c1,"cell-free assay, competition with immobilised ligand",1 µM,100%
CN(C)c1nccc(-c2cnn3ncccc23)n1,binding,1 µM,100%
N#CC1(c2ccccn2)CCN(Cc2cc(C(=O)N3CCCC3)c(=O)n3ccccc23)CC1,"cell-free assay, competition with immobilised ligand",1 µM,97%
C[C@@H](c1ccc(-n2cnc3c(N)ncnc32)cc1)N1CCc2nn(C)c(Cc3ccccc3)c2C1=O,"binding, competition with immobilised ligand",0.1 µM,100%
